Source: the RNAGym collection of RNA variant scans (doi:10.1126/science.aae0568)
Variants at the floor of the assay were thinned out.

B1: tRNA (parent)
chain: GUUCCGUUGGCGUAAUGGUAACGCGUCUCCCUCCUAAGGAGAAGACUGCGGGUUCGAGUCCCGUACGGAACG

Variants of: B1
Experiment: yeast fitness relative to wild type (ratio to wild type); higher = fitter; tRNA-Arg(CCU), competitive growth, 37 C, YPD
How it was run: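 Amplicons of the tRNA-Arg(CCU) gene were sequenced, 100-nucleotide paired-end, from the start population and from each end population of a pooled yeast competition. The competition, in six parallel replicates, lasted 24 hours in YPD at 37°C. Fitness relative to wild type was calculated from changes in genotype frequencies. Genotypes had to have ≥ 100 starting reads, and estimates < 0.5 were set to 0.5.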

| Variant | yeast fitness |
| --- | --- |
| GUUCCGUUGGCGUAAUGGUAACGCGUCUCCCUCCAAAGGAGAAGACUGCGGGUUCGAGUCCCGUUCGGAACG [U35A A65U] | 0.757 |
| GUUCCGUUGGCGUAAUGGUAACGCGUCUCCCUCUGAAAGAGAAGACUGCGGGUUCGAGUCCUGUCCGGAACG [C34U U35G G38A C62U A65C] | ≤ 0.5 |
| GUUCCGUUGGCGUAAUGGUAACGCGUCUCCCUCUUAAGGAGAAGACUGCGGGUUCGACUCACGUACGGUACG [C34U G58C C61A A69U] | ≤ 0.5 |
| GUUCCGUUGGCGUAAUGGUAACGCGUCUCCCUCUUAAGGAGAAGACAGCGGGUUCGAGUCCCGUAUGGAACG [C34U U47A C66U] | ≤ 0.5 |
| GUUCCGUUGGCGUAAUGGUAACGCGUCUCCCUCCAGAGGAGAAGACUGCGGGUUCGAGUCCCGUACGGAACG [U35A A36G] | 0.65 |
| GUUCCGUUGGCGUAAUGGUAACGCGUCUCCCUCCAUAGGAGAAGCCUGCGGGUUCGAGUCCCGUACGGAACG [U35A A36U A45C] | 0.531 |
| GUUCCGUUGGCGUAAUGGUAACGCGUCUCCCUCCAAAGGAGAAGACUACGGGUUCGAGUCCCGUACGGAACG [U35A G48A] | 0.644 |
| GUUCCGUUGGCGUAAUGGUAACGCGUCUCCCUCUAAAGGAGAAGACUGGGGGUUCGAGUCCCGUACGGAACG [C34U U35A C49G] | 0.57 |
| GUUCCGUUGGCGUAAUGGUAACGCGUCUCCCUCUUAAGGAGAAGACUGCGGGUCCGAGUCCCGUACGGUACG [C34U U54C A69U] | ≤ 0.5 |
| GUUCCGUUGGCGUAAUGGUAACGCGUCUCCCUCUUAAGGAGAAGACUGCGGGCUUGAGUCCCGUACGGAACG [C34U U53C C55U] | ≤ 0.5 |
| GUUCCGUUGGCGUAAUGGUAACGCGUCUCCCUCUUAAGGAGAAGACUGCGGGAUCGAGUCCCGUACGGAACG [C34U U53A] | ≤ 0.5 |
| GUUCCGUUGGCGUAAUGGUAACGCGUCUCCCUCUUAAGGAGAAGACUGCGGGCUCGAGUCCCGUACGGCACG [C34U U53C A69C] | ≤ 0.5 |
| GUUCCGUUGGCGUAAUGGUAACGCGUCUCCCUCCAAAGGAGAAGACUGCGGGUUAGAGUCCCGUAAGGAACG [U35A C55A C66A] | ≤ 0.5 |
| GUUCCGUUGGCGUAAUGGUAACGCGUCUCCCUCCAGAGGUGUAGACUGCGGGUUGGAGUCCCGUACGGAACG [U35A A36G A40U A42U C55G] | ≤ 0.5 |
| GUUCCGUUGGCGUAAUGGUAACGCGUCUCCCUCUUAAGGAGAAGACUGCGGGUUCGAGUCCCGAACGGAACG [C34U U64A] | 0.597 |
| GUUCCGUUGGCGUAAUGGUAACGCGUCUCCCUCUUAAGGAGAAGACGGCGGGUUCGACUCCCGUACGGAACG [C34U U47G G58C] | 0.518 |
| GUUCCGUUGGCGUAAUGGUAACGCGUCUCCCUCUUAAGGAGAAGACCGCGGGUUCGAGUCCCGUACGGAACG [C34U U47C] | 0.67 |
| GUUCCGUUGGCGUAAUGGUAACGCGUCUCCCUCUUAAGGAGAAGACAGCGGGUUCGAGUCCCGUACGGAACG [C34U U47A] | 0.621 |
| GUUCCGUUGGCGUAAUGGUAACGCGUCUCCCUCCAAAGGAGAAGACUGCGGGUUCGAGUGCGGUACGGAACG [U35A C60G C62G] | ≤ 0.5 |

| Variant | yeast fitness |
| --- | --- |
| GUUCCGUUGGCGUAAUGGUAACGCGUCUCCCUCCAAAGGAGAAGACUGCGGGUUCGAGUCCCGUGUGGAACG [U35A A65G C66U] | 0.675 |
| GUUCCGUUGGCGUAAUGGUAACGCGUCUCCCUCCAAAGGAGAAGACUGCGGGUUCGAGUGCCGUACUGAACG [U35A C60G G67U] | ≤ 0.5 |
| GUUCCGUUGGCGUAAUGGUAACGCGUCUCCCUCUAAAGGAGAAGACUGCGGGUUCGAGUCCCGUACGGAACG [C34U U35A] | ≤ 0.5 |
| GUUCCGUUGGCGUAAUGGUAACGCGUCUCCCUCCAGAGGAGAAGACUAUGGGUUCGAGUCCCGUACGGAACG [U35A A36G G48A C49U] | ≤ 0.5 |
| GUUCCGUUGGCGUAAUGGUAACGCGUCUCCCUCUCAAGGAGAAGACUGCGGGUUCGAGUCCCGUACGGACCG [C34U U35C A70C] | ≤ 0.5 |
| GUUCCGUUGGCGUAAUGGUAACGCGUCUCCCUCCAAAGGAGAAGGCUGCGGGUUCGAGUCCCGUACGGAACG [U35A A45G] | 0.759 |
| GUUCCGUUGGCGUAAUGGUAACGCGUCUCCCUCCAAAGGAGAAGACUGCGGGUUAGAGUCCCGUACGGAACG [U35A C55A] | ≤ 0.5 |
| GUUCCGUUGGCGUAAUGGUAACGCGUCUCCCUCCAAAGGAGAAGACUGCGGGUUUGAGUCCCGUACGGAACG [U35A C55U] | 0.564 |
| GUUCCGUUGGCGUAAUGGUAACGCGUCUCCCUCCAAAGGAGAAGACUGCGGAUUCGAGCCCCGUAAAGAACG [U35A G52A U59C C66A G67A] | ≤ 0.5 |
| GUUCCGUUGGCGUAAUGGUAACGCGUCUCCCUCCAAAGGAGAAGACUGCGGGUUCGAGUCCAGUAGGGAACG [U35A C62A C66G] | 0.66 |
| GUUCCGUUGGCGUAAUGGUAACGCGUCUCCCUCCAAAGGAGAAGACUGCGGGUUCGUGUCCCGUACGGUACG [U35A A57U A69U] | ≤ 0.5 |
| GUUCCGUUGGCGUAAUGGUAACGCGUCUCCCUCCAAAGGUCAAGACUGAGGGUUCGAGUCCCGUACGGAACG [U35A A40U G41C C49A] | ≤ 0.5 |
| GUUCCGUUGGCGUAAUGGUAACGCGUCUCCCUCCAAAGGAGAAGACUGCGGGUUCGAGUCCCGUACGGAGCG [U35A A70G] | 0.588 |
| GUUCCGUUGGCGUAAUGGUAACGCGUCUCCCUCCAAAGGAGAAGACUGCGGGUUCGAGUCCCGUACGGACCG [U35A A70C] | 0.769 |
| GUUCCGUUGGCGUAAUGGUAACGCGUCUCCCUCCAAAGGAGAAGACUGCGGGUUCGAGUCCCGUACGGAUCG [U35A A70U] | 0.787 |
| GUUCCGUUGGCGUAAUGGUAACGCGUCUCCCUCCAAAGGAGACGACUGCGGGUUCGAGUCCCGUACGGAACG [U35A A43C] | 0.636 |
| GUUCCGUUGGCGUAAUGGUAACGCGUCUCCCUCCAAGGGAGAAGACUGCGGGUUCGAGUCCCGUACGGAACG [U35A A37G] | ≤ 0.5 |
| GUUCCGUUGGCGUAAUGGUAACGCGUCUCCCUCUCAAGGGGAAGACCGCGGGUUCGAGUCCCGUACGGAACG [C34U U35C A40G U47C] | ≤ 0.5 |
| GUUCCGUUGGCGUAAUGGUAACGCGUCUCCCUCUUAAGGAGAAGACUGCGGGUUCGACUUCCGUAGGGAACG [C34U G58C C60U C66G] | ≤ 0.5 |
